# Assay outcomes as filed in PubChem BioAssay.
# FXIa inh 1536 = human FXIa protease inhibitors, primary screen, biochemical, 1536-well; purified FXIa, Boc-Glu-Ala-Arg-AMC fluorogenic substrate; inhibition, % at 5 µM; AID 798, 2007; 0.14% of 220,000 active;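 active = inhibition of at least 40%; inactive = inhibition below 40%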;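 note: fluorescence of freed AMC excited at 355 nm; 0% = enzyme without compound and 100% = no enzyme blank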
# Target sequence (P03951 19-387 limits assumed): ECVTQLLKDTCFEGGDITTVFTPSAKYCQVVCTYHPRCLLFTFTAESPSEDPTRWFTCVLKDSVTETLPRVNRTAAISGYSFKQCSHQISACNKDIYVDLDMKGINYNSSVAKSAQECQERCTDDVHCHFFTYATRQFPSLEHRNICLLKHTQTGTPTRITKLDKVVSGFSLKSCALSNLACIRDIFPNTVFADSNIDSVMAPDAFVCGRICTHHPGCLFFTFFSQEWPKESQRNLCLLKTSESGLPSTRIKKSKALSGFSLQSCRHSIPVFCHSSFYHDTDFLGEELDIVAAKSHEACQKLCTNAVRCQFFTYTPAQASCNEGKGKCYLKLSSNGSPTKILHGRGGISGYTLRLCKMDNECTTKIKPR
# Target sequence (P03951 388-625 limits assumed): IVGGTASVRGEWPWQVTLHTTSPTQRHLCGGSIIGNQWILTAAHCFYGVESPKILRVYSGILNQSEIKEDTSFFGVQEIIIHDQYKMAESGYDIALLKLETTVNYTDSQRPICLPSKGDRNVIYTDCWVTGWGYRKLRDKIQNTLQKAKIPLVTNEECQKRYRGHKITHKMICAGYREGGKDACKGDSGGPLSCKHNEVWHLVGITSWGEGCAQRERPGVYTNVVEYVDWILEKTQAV
# FXIIa inh 1536 = human FXIIa protease inhibitors, primary screen, biochemical, 1536-well; purified FXIIa, Boc-QGR-AMC fluorogenic substrate, 2 h; inhibition, % at 5 µM; 0.3% of 220,000 active; AID 800, 2007; in the data active = inhibition above about 40%;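 note: 0% = enzyme with no compound and 100% = blank without enzyme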
# AHR activator = AHR activators, primary screen, cell-based, luminescence, luciferase reporter, human; Aryl hydrocarbon receptor (Homo sapiens), P35869; AHR-responsive luciferase reporter cells; activation, % at 5 µM; 2.5% of 320,000 active; in the data active = activation above about 47%;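 note: 0% = vehicle wells and 100% = reference agonist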
# STAT3 activator = IL-6 driven STAT3 reporter potentiators, primary screen, U3A cells, luciferase, luminescence, MLSCN library; IL-6 STAT3-luciferase reporter; 100% = signal with IL-6 EC80 alone; activation (% of control), % at 5.6 µM; 0.91% of 190,000 active;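 active = activation above the screen-wide mean of compound activation plus 3 SD, cut at about 130% in these data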;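 note: 0% = background luminescence of wells with medium and substrate only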
#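 Material: STAT3-luciferase reporter U3A cells; Probe or stimulus: IL-6 (33 ng/mL); Incubation: compound pre-incubation 1 h before IL-6, then 6 h stimulation at 37 °C; Technique: luminescence from STAT3-driven luciferase reporter; Evaluation: % activation versus median of IL-6-stimulated wells; Controls: IL-6-only high control.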
# thrombin 1536 = human alpha-thrombin inhibitors, primary screen, counter-screen for coagulation protease inhibitor project, biochemical, 1536-well, fluorogenic AMC substrate. Prothrombin (Homo sapiens), P00734. Boc-VPR-AMC fluorogenic substrate cleavage. inhibition, % at 5 µM. 0.26% of 220,000 active. AID 1046, 2008;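 active = inhibition at or above 40%; inactive = inhibition below 40%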;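 note: 0% = enzyme with no compound and 100% = wells without enzyme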
#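 signal = AMC fluorescence, 355/460 nm | material = human alpha-thrombin enzyme | control set = enzyme without compound as high, wells lacking enzyme as low | times = reaction at room temperature | read-out basis = percent inhibition scaled between no-compound controls and no-enzyme blanks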
# KLK5 inh = human KLK5 protease inhibitors, primary screen, biochemical, 1536-well. inhibition, % at 5 µM. AID 873, 2007. Kallikrein-5 (Homo sapiens), Q9Y337. recombinant hK5, fluorogenic AMC substrate cleavage. 0.59% of 210,000 active;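 active = inhibition of 40% or more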;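 note: 0% = enzyme controls without compound and 100% = no-enzyme blanks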
# * marks the source's active call; other numbers are inactive results; x = not tested or not shown. Shown are actives, neighbours in structure and some others; about 3.5% of the full set was active somewhere.
SMILES,FXIa inh 1536,FXIIa inh 1536,AHR activator,STAT3 activator,thrombin 1536,KLK5 inh
O=C(CC(NC(=O)C(F)(F)F)c1ccccc1)Nc1nnc(CCc2ccccc2)s1 (stereo unspecified),7,13,11,107,-2,-8
CCSc1ccccc1C(=O)NCCCn1ccnc1,-5,20,16,102,3,43*
O=C(N/N=C/c1sc2ccccc2c1O)c1ccccc1,1,8,73*,114,2,10
CCN(CC)c1nc2ccccc2c(N)c1-c1ccccc1,8,20,55*,85,0,-11
COc1ccccc1NC(=O)c1sc(NC(=O)c2ccco2)c(C#N)c1C,-9,7,66*,92,-4,-7
Cc1cc(=O)[nH]c(/N=C(\N)Nc2ccc(SC(F)F)cc2)n1,-2,8,68*,93,-2,-2
CCOC(=O)c1ccc(NCc2nc3ccccc3n2C)cc1,-7,-2,59*,97,-4,-11
COc1ccc(-c2nnc(OCc3ccccc3)c3ccccc23)cc1,6,4,56*,91,-1,12
Cc1nnsc1C(=O)Nc1ccc(S(=O)(=O)N2CCCC(C)C2)cc1 (stereo unspecified),x,x,-1,x,x,x
CC(C)(C)c1ccc(S(=O)(=O)N2CCCCC2)cc1,-2,9,0,107,-4,-14
O=C(Nc1ncc2c(n1)-c1ccccc1CC2)c1ccc(F)cc1,7,5,65*,85,5,8
Cc1ccc(Nc2ncnc3ccccc23)cc1,1,9,65*,89,0,3
COc1ccc(/C=C/c2c(-c3ccc(OC)cc3)sc3ccc(N4CCOCC4)cc23)cc1,x,x,25,x,x,x
O=C(CCCCCN1C(=O)c2cccc3cccc(c23)C1=O)NCc1cccnc1,-3,2,-3,x,-3,-1
O=c1c2c(nc3c(-c4ccc(Cl)cc4)c[nH]n13)CCCC2,-6,-8,67*,75,3,-248
COc1ccc(CN2CCNC(=O)C2CC(=O)NCc2csc(C(C)C)n2)c(OC)c1 (stereo unspecified),-6,1,47*,106,-7,-6
CC(C)(C)c1ccc(-c2nnc(NC(=O)c3ccccc3)s2)cc1,-3,10,3,99,-1,-59
COc1ccc(N(CC(=O)Nc2ccccc2OC)S(=O)(=O)c2ccc(NC(C)=O)cc2)cc1,x,x,10,x,x,x
Cc1nc2sccn2c1-c1nc(-c2cc3ccccc3o2)cs1,2,15,54*,88,5,5
O=C(NCCN1CCN(Cc2ccccc2)CC1)C1c2ccccc2C(=O)N2CCc3ccccc3C12 (stereo unspecified),5,18,0,101,-2,2
CCc1nc2sccc2c(=O)[nH]1,32,23,4,99,44*,56*
Cn1c(=O)c2c(nc(SCCCC#N)n2Cc2c(F)cccc2Cl)n(C)c1=O,2,13,2,94,-3,-6
COc1nc(-c2ccc(Cl)cc2)ccc1-c1noc(-c2ccco2)n1,2,10,5,98,5,-1
CC(=O)Cc1nsc(NC(=O)c2cccc(F)c2)n1,25,21,8,103,0,52*
O=C(COC(=O)CNS(=O)(=O)/C=C/c1ccccc1)Nc1cc(S(=O)(=O)N2CCCCC2)ccc1Cl,8,32,0,102,11,8
SMILES,FXIa inh 1536,FXIIa inh 1536,AHR activator,STAT3 activator,thrombin 1536,KLK5 inh
COc1ccccc1NC(=O)c1sc2nc(C)cc(C)c2c1N,x,x,50*,x,x,x
Cn1c(CNc2nc3ccccc3n2C)nc2ccccc21,8,15,49*,100,9,-33
CC/C(=N/NC(=O)c1ccc2c(c1)OCO2)c1ccccc1O,x,x,11,x,x,x
O=C(NCc1ccc2c(c1)OCO2)c1ccc(N2C(=O)C3CCCCC3C2=O)cc1 (stereo unspecified),-2,-9,-5,96,-8,-11
COc1ccc(Nc2ncnc3ccc(C)cc23)cc1,x,x,55*,x,x,x
Cn1c(-c2ccc(Br)o2)nc2ccccc21,1,10,33,92,3,1
Cc1ccn2cc(-c3ccc(Br)cc3)nc2c1,2,4,74*,x,-7,-8
Cc1ccc2c(c1)c1ncnc(N3CCC4(CC3)OCCO4)c1n2C,-1,-24,x,135*,2,2
CC(=O)Nc1ccc(N=C(C2=C(O)c3ccccc3C2=O)c2ccccc2)cc1,1,7,64*,100,2,-1
O=C(Cc1csc(-c2ccccc2)n1)Nc1ccc(C(F)(F)F)cc1,2,3,55*,103,-6,-22
COc1ccc(Oc2nc(-c3ccncc3)nc3ccccc23)cc1,2,9,17,x,-2,-11
O=c1c2[nH]c3ccccc3c2ncn1CCN1CCCCC1,-3,18,72*,107,0,-7
CCN(CC)C(=O)c1sc(NC(=O)Cc2ccccc2)c(C#N)c1C,15,18,1,101,23,41*
Cc1c(C)n(CCc2ccccc2)c2ncnc(NCCCO)c12,x,x,51*,x,x,x
COc1ccccc1NC(=O)CCC(=O)OCc1ccc(Cl)cc1,1,5,0,104,-3,0
COCCNC(=O)CC(NS(=O)(=O)c1ccc(C)cc1)c1ccco1 (stereo unspecified),0,52*,-1,97,10,46*
CC(C)[C@H](NC(=O)c1ccc(Cl)cc1Cl)C(=O)NNC(=O)c1ccco1,x,x,4,x,x,x
COc1cccc(C(=O)Nc2ccc(C)cc2)c1,-2,12,10,86,1,-18
CCOC(=O)C(N)CSC1CC(=O)N(CCc2ccccc2)C1=O (stereo unspecified),x,x,2,x,x,x
S=C(NC1CCCC1)N1CCN(c2ccccn2)CC1,4,11,57*,80,-6,-10
COc1ccc(NC(=O)COC(=O)C2CCN(S(=O)(=O)c3ccccc3)CC2)cc1Cl,x,x,-1,x,x,x
COc1ccc(/C=C/c2ccc3ccccc3[n+]2C)cc1OC,x,x,19,x,x,x
CCOC(CNc1ncnc2sc(-c3ccccc3)cc12)OCC,x,x,26,x,x,x
CC(C)CCNC(=O)C1CC(c2ccccc2C(F)(F)F)=NO1 (stereo unspecified),1,7,1,x,-1,2
Cc1cccc(N2Cc3ccc(Br)cc3C2)c1,x,x,48*,x,x,x
CC1=C(C(=O)OCCBr)C(c2cccc3ccccc23)NC(=O)N1 (stereo unspecified),x,x,3,x,x,x
CCc1ccc2oc(-c3cc(N)ccc3O)nc2c1,-5,13,74*,88,2,-36
